In ChEMBL document CHEMBL1240337, “Identification of proteases that regulate erythrocyte rupture by the malaria parasite Plasmodium falciparum” (Nat Chem Biol, 2008) one finds inhibition and Activity data, which are given here for two molecules.

SMILES strings stand for the structures. Activity calls are given as the source filed them. The rule behind the calls is not given here.

Experiment [1] addresses T1, Falcipain-3 (Plasmodium falciparum 3D7) (UniProt Q8IIL0).
T1 sequence (whole entry): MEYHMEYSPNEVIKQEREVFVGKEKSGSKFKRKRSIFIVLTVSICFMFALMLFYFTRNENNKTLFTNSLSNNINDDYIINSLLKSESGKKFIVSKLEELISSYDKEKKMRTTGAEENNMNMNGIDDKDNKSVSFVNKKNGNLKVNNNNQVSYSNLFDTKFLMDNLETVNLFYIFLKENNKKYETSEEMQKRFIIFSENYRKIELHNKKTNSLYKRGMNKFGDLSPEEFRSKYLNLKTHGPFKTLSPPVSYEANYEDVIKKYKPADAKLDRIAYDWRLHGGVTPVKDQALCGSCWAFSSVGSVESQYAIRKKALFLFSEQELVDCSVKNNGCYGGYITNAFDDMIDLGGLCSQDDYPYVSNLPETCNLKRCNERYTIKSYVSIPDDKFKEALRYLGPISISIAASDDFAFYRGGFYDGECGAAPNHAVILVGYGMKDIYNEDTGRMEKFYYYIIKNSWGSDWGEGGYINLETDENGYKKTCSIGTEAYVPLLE
Put plainly: Inhibition of Plasmodium falciparum 3D7 falcipain-3 by fluorescence spectrophotometry.

Experiment [2] concerns Plasmodium falciparum. Put plainly: Antiplasmodial activity against Plasmodium falciparum schizont infected in human erythrocytes assessed as effect on parasite ring-to-schizont morphology at 1 to 50 uM after 24 by propidium iodide staining-based FACS analysis. It counts as functional, organism-based. In general terms: A flow cytometer gives signals particle by particle.
Experiment [3] deals with T2, Preprocathepsin c, putative (Plasmodium falciparum 3D7) (UniProt Q8I0V1).
T2 sequence (whole entry): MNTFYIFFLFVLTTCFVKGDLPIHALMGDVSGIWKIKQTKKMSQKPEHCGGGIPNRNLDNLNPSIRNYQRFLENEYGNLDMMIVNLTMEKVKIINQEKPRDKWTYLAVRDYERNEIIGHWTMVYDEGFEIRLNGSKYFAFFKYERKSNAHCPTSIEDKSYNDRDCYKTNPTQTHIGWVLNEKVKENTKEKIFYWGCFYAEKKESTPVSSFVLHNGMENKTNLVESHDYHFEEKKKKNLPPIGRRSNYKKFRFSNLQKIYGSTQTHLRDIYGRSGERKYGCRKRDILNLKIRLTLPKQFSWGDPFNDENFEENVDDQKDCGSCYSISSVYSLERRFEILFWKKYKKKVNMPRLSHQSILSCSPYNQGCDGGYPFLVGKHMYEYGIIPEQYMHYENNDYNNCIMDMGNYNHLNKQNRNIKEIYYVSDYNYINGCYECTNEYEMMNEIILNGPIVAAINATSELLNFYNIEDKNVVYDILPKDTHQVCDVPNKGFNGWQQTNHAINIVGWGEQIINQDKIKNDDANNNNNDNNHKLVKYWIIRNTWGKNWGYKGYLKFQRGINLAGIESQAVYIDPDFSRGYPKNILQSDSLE
The experiment in a line: Inhibition of Plasmodium falciparum 3D7 PFL2290w by fluorescence spectrophotometry.

For experiment [4], the system named is Plasmodium falciparum. The experiment in a line: Inhibition of Plasmodium falciparum 3D7 falcipain-2 by fluorescence spectrophotometry.
The target in experiment [5] is T3, Protease, putative (Plasmodium falciparum 3D7) (UniProt Q8I1Y2).
T3 sequence (whole entry): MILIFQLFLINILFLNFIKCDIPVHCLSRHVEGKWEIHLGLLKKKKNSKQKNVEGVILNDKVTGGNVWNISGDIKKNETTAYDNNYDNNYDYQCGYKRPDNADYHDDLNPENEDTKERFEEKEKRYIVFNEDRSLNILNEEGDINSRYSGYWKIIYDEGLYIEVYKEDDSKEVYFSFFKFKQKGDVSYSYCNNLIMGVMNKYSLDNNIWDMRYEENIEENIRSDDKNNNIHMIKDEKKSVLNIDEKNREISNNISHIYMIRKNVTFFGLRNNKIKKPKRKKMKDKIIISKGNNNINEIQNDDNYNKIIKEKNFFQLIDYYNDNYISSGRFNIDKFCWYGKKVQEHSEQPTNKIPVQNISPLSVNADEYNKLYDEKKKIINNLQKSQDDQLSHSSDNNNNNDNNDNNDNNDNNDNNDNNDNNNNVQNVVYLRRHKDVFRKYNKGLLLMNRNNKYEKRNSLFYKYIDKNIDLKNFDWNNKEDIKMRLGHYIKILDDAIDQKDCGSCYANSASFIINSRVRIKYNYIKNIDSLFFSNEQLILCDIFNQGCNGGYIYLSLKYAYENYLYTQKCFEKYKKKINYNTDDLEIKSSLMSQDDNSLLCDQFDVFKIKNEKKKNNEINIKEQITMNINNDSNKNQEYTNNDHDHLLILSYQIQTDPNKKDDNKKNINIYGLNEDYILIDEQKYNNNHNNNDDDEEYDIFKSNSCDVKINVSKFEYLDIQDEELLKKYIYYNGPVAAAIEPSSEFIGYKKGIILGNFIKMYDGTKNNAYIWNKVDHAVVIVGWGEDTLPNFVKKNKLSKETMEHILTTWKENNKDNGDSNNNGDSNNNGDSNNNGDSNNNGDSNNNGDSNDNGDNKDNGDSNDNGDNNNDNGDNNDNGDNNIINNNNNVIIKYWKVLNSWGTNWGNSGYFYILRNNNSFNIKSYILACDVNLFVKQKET
Put plainly: Inhibition of Plasmodium falciparum 3D7 PFD0230c by fluorescence spectrophotometry.

The test system of experiment [6] is Plasmodium falciparum. The experiment in a line: Antiplasmodial activity against Plasmodium falciparum schizont infected in human erythrocytes assessed as inhibition of ring-stage parasite growth at 1 to 50 uM after 24 by propidium iodide staining-based FACS analysis. It counts as functional, organism-based.
The subject of experiment [7] is Plasmodium falciparum. The experiment in a line: Antiplasmodial activity against Plasmodium falciparum infected in human erythrocytes assessed as effect on parasite morphology by Giemsa staining. It counts as functional, organism-based. The method in brief: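 Giemsa-stained thin blood films were read from schizonts exposed at 36 h post invasion to 10 µM inhibitor, to assess rupture and morphology.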

Experiment [8] has as its target T4, Cysteine proteinase falcipain-1 (Plasmodium falciparum 3D7) (UniProt Q8I6V0).
T4 sequence (whole entry): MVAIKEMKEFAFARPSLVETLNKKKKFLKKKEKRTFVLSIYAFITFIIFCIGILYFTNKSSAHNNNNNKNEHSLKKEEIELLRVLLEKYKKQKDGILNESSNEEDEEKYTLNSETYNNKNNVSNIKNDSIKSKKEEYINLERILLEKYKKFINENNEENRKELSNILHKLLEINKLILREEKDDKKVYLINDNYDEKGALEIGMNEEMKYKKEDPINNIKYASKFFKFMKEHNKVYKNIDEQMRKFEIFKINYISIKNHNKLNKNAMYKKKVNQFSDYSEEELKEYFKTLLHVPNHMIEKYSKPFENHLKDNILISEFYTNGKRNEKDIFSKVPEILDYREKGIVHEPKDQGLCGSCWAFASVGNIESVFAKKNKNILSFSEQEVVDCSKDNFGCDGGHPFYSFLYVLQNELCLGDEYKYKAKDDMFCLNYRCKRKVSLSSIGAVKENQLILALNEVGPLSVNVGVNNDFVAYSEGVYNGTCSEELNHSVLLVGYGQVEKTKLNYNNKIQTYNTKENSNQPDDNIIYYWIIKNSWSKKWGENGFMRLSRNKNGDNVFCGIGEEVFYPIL
The experiment in a line: Inhibition of Plasmodium falciparum 3D7 falcipain-1 by fluorescence spectrophotometry.

As for `CCC[C@H](N)C(=O)N[C@H](/C=C/S(=O)(=O)c1ccccc1)CCc1ccccc1`, the inhibition result in experiment [1], in experiment [4], in experiment [5], in experiment [6] and in experiment [8] was “Active” in each case. The result in experiment [2] and in experiment [7] was inactive. For the same molecule, the inhibition entry in experiment [3] was “inactive”.
Take `C[C@H](N)C(=O)N[C@H](/C=C/S(=O)(=O)c1ccccc1)CCc1ccccc1`: the inhibition entry in experiment [1], in experiment [4], in experiment [5], in experiment [6] and in experiment [8] was “Active” in each case. For the same molecule, the result in experiment [2] and in experiment [7] was inactive. For the same molecule, the inhibition result in experiment [3] was “inactive”.
